Calb FLC: C. albicans growth modulation with fluconazole. C. albicans CaCi-2 (fluconazole-resistant clinical isolate) + fluconazole, Alamar Blue growth, 48 h. growth inhibition, % (concentration not given with the values). hit rate 0.57% among 300,000;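 active = growth inhibition above about 58% in most replicates, limit read from the data, passing the limit was not always enough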;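 note: all wells also contain fluconazole at 8 µg/ml as a sub-toxic cotreatment; 0% = median of DMSO wells and 100% = median of geldanamycin control wells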
HIF act: HIF pathway transcriptional activation | U2OS HRE-luciferase reporter, luminescence; normalized: DMSO 0%, desferrioxamine 100% | activation, % at 7.5 µM (by protocol) | hit rate 0.32% among 300,000 | AID 1910;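 active = mean activation of at least 10% of the iron chelator positive control signal, with at least half of replicates also reaching 10%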
Neddylation inh: cullin neddylation inhibition | P61081+Q13564 | TR-FRET cullin neddylation, biochemical | inhibition, % at 25 µM | hit rate 0.58% among 360,000 | AID 651699; in the data active = inhibition above about 36%
Target sequence (P61081 whole entry, looked up): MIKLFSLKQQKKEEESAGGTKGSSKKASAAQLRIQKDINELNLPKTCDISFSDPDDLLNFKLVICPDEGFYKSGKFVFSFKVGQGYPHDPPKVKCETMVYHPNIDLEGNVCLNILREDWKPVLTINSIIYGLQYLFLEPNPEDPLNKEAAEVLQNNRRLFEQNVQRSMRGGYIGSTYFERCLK
Target sequence (Q13564 whole entry, looked up): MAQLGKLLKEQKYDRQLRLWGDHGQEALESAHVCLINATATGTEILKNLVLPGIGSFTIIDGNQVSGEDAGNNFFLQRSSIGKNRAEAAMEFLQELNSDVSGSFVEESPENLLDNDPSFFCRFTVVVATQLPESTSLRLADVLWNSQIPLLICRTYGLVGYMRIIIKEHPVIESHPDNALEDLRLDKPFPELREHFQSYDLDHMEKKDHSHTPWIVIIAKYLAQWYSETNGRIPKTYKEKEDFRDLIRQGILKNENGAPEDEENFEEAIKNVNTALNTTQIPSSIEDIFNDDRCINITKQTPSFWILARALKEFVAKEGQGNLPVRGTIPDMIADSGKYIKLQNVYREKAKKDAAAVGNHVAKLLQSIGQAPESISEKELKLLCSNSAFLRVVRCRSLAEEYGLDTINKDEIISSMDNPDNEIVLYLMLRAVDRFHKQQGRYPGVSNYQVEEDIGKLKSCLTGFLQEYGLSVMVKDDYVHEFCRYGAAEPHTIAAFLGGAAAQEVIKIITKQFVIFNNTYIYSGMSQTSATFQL
FXN GAA850 act: frataxin GAA850 promoter activation; HEK293 lucGAA850 FXN promoter luciferase reporter, 24 h; percent of 10 µM SAHA response; activation, % at 6 µM; hit rate 0.56% among 360,000;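 active = activation above the average of all compounds screened plus 3 SD, cutoff fixed separately per campaign, cut at about 7.5% in these data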;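 note: 0% = DMSO wells and 100% = 10 µM SAHA wells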
proCasp7 act: counter-screen: procaspase-7 (human) activation; P55210; recombinant procaspase-7, Ac-DEVD-pNA absorbance 405 nm; D23A/D198A/D206A triple mutant, cannot self-cleave; scale: DMSO 0, 5 µM enzyme 100; activation, % at 8.5 µM; hit rate 0.093% among 330,000; AID 463210;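 active = percent activation above the screen-wide mean plus 3 SD, cut at about 25% in these data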
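buffer or medium = Zinc-free HEPES/NaCl buffer, pH 7.4 | material = Procaspase-7 triple mutant (PC-7 D3A) | input = 2 µM procaspase-7 mutant as dispensed | signal = Epi-absorbance of released pNA at 405 nm, two timepoints | timing = 1 h preincubation, 2 h reaction | replicates = singlicate compound testing | evaluation = % activation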
procasp3 activ: activates human procaspase-3; recombinant procaspase-3 D3A, Ac-DEVD-pNA absorbance 405 nm; hit rate 0.11% among 330,000; activation, % at 8.5 µM;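 active = activation above the mean of all tested compounds plus 3 SD, cut at about 21% in these data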;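 note: 0% = DMSO alone and 100% = DMSO wells spiked with extra 5 µM PC-3 D3A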
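Test system: Procaspase-3 D3A mutant; medium: Zinc-free HEPES/NaCl buffer with 0.01% Triton X-100 at pH 7.4; reagent: DEVD-pNA substrate; doses: one concentration, 8.5 µM nominal, 0.8% DMSO; times: 1 h preincubation plus 2 h reaction at 25 °C; signal: Epi-absorbance at 405 nm of released p-nitroaniline, 0 and 120 min; replicates: singlicate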
PC3 D3A act: activates human procaspase-3, dual activator counter-screen; shares compounds with proCasp7 act; recombinant PC-3 D3A, Ac-DEVD-pNA absorbance 405 nm; aspartates 9, 28, 175 changed to alanine; 100% = enzyme control; activation, % at 8.5 µM; 290 tested, under 10 active;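 active = mean percent activation across triplicates above a set limit taken from the earlier primary procaspase-3 screen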;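 note: 0% = DMSO wells and 100% = DMSO wells with 5 µM added PC-3 D3A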
PC7 dual conf: procaspase-7 (human) activation, dual activator confirmation | shares compounds with proCasp7 act | recombinant procaspase-7, Ac-DEVD-pNA absorbance 405 nm; D23A/D198A/D206A mutant that cannot self-cleave | activation, % at 8.5 µM | 290 tested, under 10 active;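 active = mean activation above a set limit carried over from the earlier primary screen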;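 note: 0% = DMSO only and 100% = DMSO with added 5 µM PC-7 enzyme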
The depositor's hits bear a star; i = inactive; ? = inconclusive; / = no result given. A selection: hits, their analogues and other compounds. The true share with any hit is near 1.9%.

SMILES	Calb FLC	HIF act	Neddylation inh	FXN GAA850 act	proCasp7 act	procasp3 activ	PC3 D3A act	PC7 dual conf
CCc1cc(=O)oc2c(C)c(OCC(=O)NCCCN3CCCC3=O)ccc12	1	-1	34	2	-1	3	/	/
Cc1c(CCC(=O)NCCCN2CCCC2=O)c(=O)oc2c(C)c(O)ccc12	0	0	/	1	26*	28*	-30	-36
CC(C)C[C@@H](CN)NC(=O)c1nc[nH]c1C(=O)N[C@@H](C)C(=O)CNC[C@H](C)NC(=O)c1nc[nH]c1C(=O)N[C@@H](Cc1ccccc1)C(=O)O	/	/	6	0	/	/	/	/
COc1ccc(/C=N/NC(=O)c2ccoc2C)cc1OC	10	3	-9	1	-2	3	/	/
CCN(CC)c1ccc(/C=N/NC(=S)NCc2ccccc2)cc1	10	0	/	1	43*	67*	-26	-29
CN(C)c1nc(-c2ccccc2)c2cnn(Cc3ccccc3)c2n1	7	0	/	1	34*	18	-29	-36
COC(=O)[C@@]1(Cc2ccc(F)cc2)[C@H]2c3cc(C(=O)N4CCCC4)n(CCc4c[nH]c5ccccc45)c3C[C@H]2CN1C(=O)c1ccccc1	/	/	-23	/	/	/	/	/
O=C(N/N=C/c1cccc(O)c1)c1ccc(NC(=O)C2CCCCC2)cc1	?	0	-10	1	/	/	/	/
CC(C)OC(=O)CC(=O)CSc1nc2c(cc1C#N)CCCCCC2	4	1	/	3	75*	62*	-29	-27
CC(=O)Nc1ccc(S(=O)(=O)N2CCN(S(=O)(=O)c3ccc(NC(C)=O)cc3)CC2)cc1	0	0	0	0	/	/	/	/
O=C(CSc1nc2ccccc2nc1N1CCCC1)Nc1ccc(F)cc1	7	0	-22	1	41*	2	-30	-34
COC(=O)C1C(O)=C(C=Nc2ccc(N)cc2)C(=O)CC1(C)C (stereo not drawn)	17	0	21	-1	36*	11	3	0
CC(C)C(=O)Nc1ccccc1-c1nc2ccccc2[nH]c1=O	-12	0	-15	1	9	-3	/	/
Cc1ccc([C@H]2N[C@]3(CCCN(Cc4ccc(C(F)(F)F)cc4)C3=O)[C@H]3C(=O)N(C)C(=O)[C@@H]23)cc1	/	/	4	-2	/	/	/	/
COC(=O)C(CC(C)C)NC(=O)c1ccc([N+](=O)[O-])c(C)c1 (stereo not drawn)	-10	0	-13	2	5	3	/	/
Cc1occc1C(=O)N/N=C/C1=C(N2CCOCC2)C(=C/c2ccc(Cl)cc2Cl)/CC1	/	/	38	4	/	/	/	/
Cc1cc(C)c(S(=O)(=O)c2ccccc2)c(OC(=O)c2c(Cl)cc(Cl)cc2Cl)n1	7	1	-8	0	26*	-1	2	3
Cc1c(CC(=O)N2CCN(C(=O)C3COc4ccccc4O3)CC2)c(=O)oc2c(C)c(O)ccc12 (stereo not drawn)	/	1	/	0	26*	27*	-29	-35
COc1ccc(N(C(=O)c2snc(C(N)=O)c2N)C(C(=O)NCc2ccc(F)cc2)c2ccc(O)cc2)cc1 (stereo not drawn)	12	-1	35	-1	12	5	/	/
COc1ccc(NC2=CC(=O)CC(c3ccccc3)C2)cc1 (stereo not drawn)	3	0	4	1	26*	18	0	-2
OC[C@@H]1[C@@H](c2ccccc2)C(c2ccccc2)=NN1c1ccccc1	/	/	/	1	31*	17	-30	-36
Cc1c(CCC(=O)NC2CC2)c(=O)oc2c(C)c(O)ccc12	-4	0	37	0	27*	28*	-30	-36
CC(C)N1CCc2c(sc(NC(=O)c3cc(-c4cccs4)nc4ccccc34)c2C(N)=O)C1	-9	1	-206	-4	-5	-9	/	/
Cc1cc(C(=O)NC(CC(C)C)C(=O)O)cc(C)c1[N+](=O)[O-] (stereo not drawn)	10	0	-2	-1	26*	10	3	1
O=C(Nc1ccc2c(c1)oc1ccccc12)c1ccc2c(c1)OCO2	-6	4	-239	3	19	3	/	/
SMILES	Calb FLC	HIF act	Neddylation inh	FXN GAA850 act	proCasp7 act	procasp3 activ	PC3 D3A act	PC7 dual conf
C=CCNc1nc(N)c(C(=C(C#N)C#N)c2ccc(Br)cc2)s1	-5	0	/	-1	105*	12	-28	-35
O=c1c(-c2nnc(SCc3ccc(Cl)cc3Cl)o2)cccn1Cc1ccccc1	-9	0	/	1	87*	24*	-12	-12
COc1ccc2c(-c3ccc(SC)cc3)c(-c3ccc(S(C)(=O)=O)cc3)sc2c1	/	/	-93	-1	55*	43*	-28	-34
Cc1cc(C)cc(NC(=O)CSc2nc3ccccc3nc2N2CCCCC2)c1	6	0	-2	-1	4	-2	/	/
CCCNC(=O)C1(C)CCCN(C(=O)c2c(F)ccc(C)c2F)C1 (stereo not drawn)	/	/	4	0	/	/	/	/
Cc1nnc(NC(=O)CCC(=O)N2CCN(S(=O)(=O)c3cc([N+](=O)[O-])ccc3C)CC2)s1	/	/	-24	0	-8	-1	/	/
Cc1cc(C)cc(NC(=O)CSc2nc3ccccc3nc2N2CCCC2)c1	-13	0	-9	1	39*	7	-29	-34
CCCCn1c(N)c(N(CC(C)C)C(=O)Cc2ccc(S(=O)(=O)N3CCOCC3)s2)c(=O)[nH]c1=O	/	/	-1	1	/	/	/	/
CCNC(=O)C1(C)CCCN(C(=O)c2nc(C)oc2C)C1 (stereo not drawn)	/	/	12	0	/	/	/	/
CCOc1ccc2nc(-c3cc(NC(C)=O)ccc3O)sc2c1	4	1	-53	4	31*	5	2	-1
Cc1ccc(C2=NN(S(C)(=O)=O)C(c3ccc4c(c3)OCO4)C2)cc1 (stereo not drawn)	1	2	-5	5	-5	0	/	/
Cc1c(CC(=O)N2CCN(C(=O)C3COc4ccccc4O3)CC2)c(=O)oc2cc(O)ccc12 (stereo not drawn)	-17	0	30	1	30*	24*	-28	-34
COc1ccc(NC(=O)NNC(=O)COc2ccc3cc(Br)ccc3c2)c(OC)c1	-3	0	i	1	-12	-6	/	/
Fc1ccc(C2=NN(c3ccccc3)C(c3ccco3)C2)cc1 (stereo not drawn)	-19	1	/	3	44*	32*	-29	-34
